# Data published in ChEMBL document CHEMBL1133693, “Peptide and peptide mimetic inhibitors of antigen presentation by HLA-DR class II MHC molecules. Design, structure-activity relationships, and X-ray crystal structures” (J Med Chem, 2000).
# Starred links: 1 amine or outer side, 2 acyl side, 3 side chain; linkers in the order of their positions; H or OH if unused. Non-standard residues stand in square brackets, D forms with d. Residues, ends and D or L forms follow the SMILES beside them. ξ: configuration not given here. Haic = O=C1[C@@H](N[*:1])CCc2cccc3c2N1[C@H](C(=O)[*:2])C3; X1 = O=C([C@@H]1C(c2ccccc2)CCN1[*:1])[*:2]; NMePhg = CN[C@H](C(=O)O)c1ccccc1; Tic = O=C(O)[C@@H]1Cc2ccccc2CN1; Cha = N[C@@H](CC1CCCCC1)C(=O)O; NMeL = CN[C@@H](CC(C)C)C(=O)O; ξTle = CC(C)(C)C(N)C(=O)O; NMeA = CN[C@@H](C)C(=O)O; ξNMeA = CNC(C)C(=O)O
# Experiments:
# [1] = Mean relative potency is the ratio of potencies of 'Ac-(Cha)RAMASL-NH2' and compound, to inhibit MHC class II DRB1*0101
# In short: (§1)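 Scintillation proximity competition assay. Test compounds competed against the radioligand, and bound counts were read by scintillation. Ac-(Cha)RAMASL-NH2 was run as standard competitor in every run. Potency is the ratio of standard IC50 to compound IC50.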
# [2] = Mean relative potency is the ratio of potencies of 'Ac-(Cha)RAMASL-NH2' and compound, to inhibit MHC class II DRB1*0401; in short: as §1
# T-cell [3] = assay: T-cell inhibitory potency relative to the IC50 of a(Cha)AAAKTAAAAa-NH2 MHC class II DRB1*0101; format: functional, Homo sapiens
# T-cell [4] = assay: T-cell inhibitory potency relative to the IC50 of a(Cha)AAAKTAAAAa-NH2 in MHC class II DRB1*0401; format: functional, Homo sapiens
# Cathepsin B (Bos taurus) = Cathepsin B (Bos taurus) (UniProt P07688); assay: Percent of original compound remaining with cathepsin B after incubation for 4 hrs was determined by HPLC
# [5] = Mean relative potency is the ratio of potencies of 'Ac-(Cha)RAMASL-NH2' and compound to inhibit MHC class II DRB1*0101; in short: as §1
# [6] = Mean relative potency is the ratio of potencies of 'Ac-(Cha)RAMASL-NH2' and compound to inhibit MHC class II DRB1*0401; in short: as §1
# T-cell [7] = assay: T-cell inhibitory potency relative to the IC50 of a(Cha)AAAKTAAAAa-NH2 iMHC class II DRB1*0101; format: functional, Homo sapiens
# [8] = Degradation half-time was evaluated; format: ADME
# In short: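 Each test peptide at 1.0 mg/mL in pH 6.0 phosphate buffer (88 mM KH2PO4, 12 mM Na2HPO4, 1.33 mM EDTA, 2.0 mM cysteine, internal standard) was prewarmed to 32 °C. Cathepsin B was preactivated 5 min at 37 °C and added at 0.3 U per micromole of compound. Half-time from ln(A0 − A) vs time, t1/2 = 0.693/k.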
# [9] = Mean relative potency is the ratio of potencies of 'Ac-(Cha)RAMASL-NH2' and compound, to inhibit MHC class II DRB1*0404; in short: as §1
Mean relative potency [1],Mean relative potency [2],% remaining (Cathepsin B (Bos taurus)),Mean relative potency [5],Mean relative potency [6],half-life [8],Mean relative potency [9],SMILES,T-cell inhibition (T-cell [3]),T-cell inhibition (T-cell [4]),T-cell inhibition (T-cell [7])
0.49,0.22,116%,,,,,CSCC[C@@H](NC(=O)[C@H]1Cc2ccccc2CN1C(=O)[C@H](CCCN=C(N)N)NC(=O)[C@H](CC1CCCCC1)NC(C)=O)C(=O)N1CCC(c2ccccc2)[C@@H]1C(=O)N[C@@H](CO)C(=O)N(C)[C@@H](CC(C)C)C(N)=O (some centres not stated),2.5,2.7,
,,98%,0.84,0.63,,,CSCC[C@@H](NC(=O)[C@H]1Cc2ccccc2CN1C(=O)[C@H](CCCN=C(N)N)NC(=O)[C@H](CC1CCCCC1)NC(C)=O)C(=O)N1CCC(c2ccccc2)[C@@H]1C(=O)N[C@@H](CO)C(=O)N(C)[C@@H](C)C(N)=O (some centres not stated),,4.6,6.9
,,,,,4.6 min,,CSCC[C@H](NC(=O)[C@H](C)NC(=O)[C@H](CCCN=C(N)N)NC(=O)[C@H](CC1CCCCC1)NC(C)=O)C(=O)N[C@@H](C)C(=O)N[C@@H](CO)C(=O)N(C)[C@@H](CC(C)C)C(N)=O,,,
0,0,,,,,0,CC(=O)N[C@@H](CC1CCCCC1)C(=O)N[C@@H](CCCN=C(N)N)C(=O)N[C@@H](C)C(N)=O,,,
,,99%,0.89,1.05,,,CSCCC(NC(=O)[C@H]1Cc2ccccc2CN1C(=O)[C@H](CCCN=C(N)N)NC(=O)[C@H](CC1CCCCC1)NC(C)=O)C(=O)N(C)[C@@H](C)C(=O)N[C@@H](CO)C(=O)N(C)[C@@H](C)C(N)=O (some centres not stated),,,
,,43%,1.64,1.27,,,CSCC[C@@H](NC(=O)[C@@H](c1ccccc1)N(C)C(=O)[C@H](CCCN=C(N)N)NC(=O)[C@H](CC1CCCCC1)NC(C)=O)C(=O)N(C)[C@@H](C)C(=O)N[C@@H](CO)C(=O)N[C@H](C(N)=O)C(C)(C)C,,,
,,93%,1.15,2.02,,,CSCC[C@@H](NC(=O)[C@@H](c1ccccc1)N(C)C(=O)[C@H](CCCN=C(N)N)NC(=O)[C@H](CC1CCCCC1)NC(C)=O)C(=O)N[C@@H](C)C(=O)N[C@@H](CO)C(=O)N[C@H](C(N)=O)C(C)(C)C,,,
,,97%,0.29,0.38,,,CSCC[C@@H](NC(=O)[C@H](NC(=O)[C@H](CCCN=C(N)N)NC(=O)[C@H](CC1CCCCC1)NC(C)=O)C(C)(C)C)C(=O)N(C)[C@@H](C)C(=O)N[C@@H](CO)C(=O)N[C@H](C(N)=O)C(C)(C)C,,,
0.34,1.14,,,,,0.32,CSCC[C@H](NC(=O)[C@H](C)NC(=O)[C@H](CCCN=C(N)N)NC(=O)[C@H](CC1CCCCC1)NC(C)=O)C(=O)N[C@H](C)C(=O)N[C@@H](CO)C(N)=O,,,
0.25,0.07,,,,,0.03,CSCC[C@H](NC(=O)[C@H](C)NC(=O)[C@H](CCCN=C(N)N)NC(=O)[C@H](CC1CCCCC1)NC(C)=O)C(=O)N[C@H](C)C(N)=O,,,
0.05,0.01,,,,,0.005,CSCC[C@H](NC(=O)[C@H](C)NC(=O)[C@H](CCCN=C(N)N)NC(=O)[C@H](CC1CCCCC1)NC(C)=O)C(N)=O (Ac-[Cha]RAM-NH2),,,
1,1,0%,,,3 min,1,CSCC[C@H](NC(=O)[C@H](C)NC(=O)[C@H](CCCN=C(N)N)NC(=O)[C@H](CC1CCCCC1)NC(C)=O)C(=O)N[C@@H](C)C(=O)N[C@@H](CO)C(=O)N[C@@H](CC(C)C)C(N)=O (Ac-[Cha]RAMASL-NH2),,0,0.12
1.22,0.6,0%,,,7.3 min,,CSCC[C@H](NC(=O)[C@H](C)NC(=O)[C@H](CCCN=C(N)N)NC(=O)[C@H](CC1CCCCC1)NC(C)=O)C(=O)N(C)[C@@H](C)C(=O)N[C@@H](CO)C(=O)N[C@@H](CC(C)C)C(N)=O (Ac-[Cha]RAM[NMeA]SL-NH2),,,
,,0%,,,4.8 min,,CSCC[C@H](NC(=O)[C@H](C)NC(=O)[C@H](CCCN=C(N)N)NC(=O)[C@H](CC1CCCCC1)NC(C)=O)C(=O)N(C)[C@@H](C)C(=O)N[C@@H](CO)C(=O)N(C)[C@@H](CC(C)C)C(N)=O (Ac-[Cha]RAM[NMeA]S[NMeL]-NH2),,,
,,99%,,,10700 min,,CSCC[C@H](NC(=O)[C@H](C)N(C)C(=O)[C@H](CCCN=C(N)N)NC(=O)[C@H](CC1CCCCC1)NC(C)=O)C(=O)N(C)[C@@H](C)C(=O)N[C@@H](CO)C(=O)N(C)[C@@H](CC(C)C)C(N)=O (Ac-[Cha]R[NMeA]M[NMeA]S[NMeL]-NH2),,,
,,,,,,,CSCC[C@H](NC(=O)[C@H](C)N(C)C(=O)[C@H](CCCN=C(N)N)NC(=O)[C@H](CC1CCCCC1)NC(C)=O)C(=O)N1CCC(c2ccccc2)[C@H]1C(=O)N[C@@H](CO)C(=O)N(C)[C@@H](C)C(N)=O (some centres not stated) (Ac-[Cha]R[NMeA]M[X1]S[NMeA]-NH2),,1.2,3.7
,,106%,0.03,0.18,,,CC(=O)N[C@@H](CC1CCCCC1)C(=O)N[C@@H](CCCN=C(N)N)C(=O)N(C)[C@@H](C)C(=O)N[C@H]1CCc2cccc3c2N(C1=O)[C@H](C(=O)N[C@@H](CO)C(=O)N(C)[C@@H](CC(C)C)C(N)=O)C3 (Ac-[Cha]R[NMeA][Haic]S[NMeL]-NH2),,2.32,<0.04
,,95%,0.01,0.11,,,CC(=O)N[C@@H](CC1CCCCC1)C(=O)N[C@@H](CCCN=C(N)N)C(=O)N(C)[C@H](C(=O)N[C@H]1CCc2cccc3c2N(C1=O)[C@H](C(=O)N[C@@H](CO)C(=O)N(C)[C@@H](CC(C)C)C(N)=O)C3)c1ccccc1 (Ac-[Cha]R[NMePhg][Haic]S[NMeL]-NH2),,1,0.1
,,141%,0.01,0.37,,,CC(=O)N[C@@H](CC1CCCCC1)C(=O)N[C@@H](CCCN=C(N)N)C(=O)N(C)[C@H](C(=O)N[C@H]1CCc2cccc3c2N(C1=O)[C@H](C(=O)N[C@@H](CO)C(=O)N(C)C(C)C(N)=O)C3)c1ccccc1 (some centres not stated) (Ac-[Cha]R[NMePhg][Haic]S[ξNMeA]-NH2),,4.6,<0.2
,,126%,0.06,0.23,,,CC(=O)N[C@@H](CC1CCCCC1)C(=O)N[C@@H](CCCN=C(N)N)C(=O)N(C)[C@H](C(=O)N[C@H]1CCc2cccc3c2N(C1=O)[C@H](C(=O)N[C@@H](CO)C(=O)NC(C(N)=O)C(C)(C)C)C3)c1ccccc1 (some centres not stated) (Ac-[Cha]R[NMePhg][Haic]S[ξTle]-NH2),,3,2.3
,,109%,0.12,0.27,,,CC(=O)N[C@@H](CC1CCCCC1)C(=O)N[C@@H](CCCN=C(N)N)C(=O)N1Cc2ccccc2C[C@H]1C(=O)N[C@H]1CCc2cccc3c2N(C1=O)[C@H](C(=O)N[C@@H](CO)C(=O)N(C)[C@@H](C)C(N)=O)C3 (Ac-[Cha]R[Tic][Haic]S[NMeA]-NH2),,0.7,0.2
